Laboratory results published in publication PMC7442178 (Biochemical engineering journal, 2019).
Each block holds one compound with its values, some of them ahead of it. Residues, ends and D or L forms follow the SMILES beside them. *: point of attachment. AMC = Cc1cc(=O)oc2cc(N*)ccc12; Cbz = O=C(OCc1ccccc1)*

Key:
DUBs in OPM2 lysates = assay: DUB-mediated hydrolysis of peptide reporters in OPM2 lysates; format: biochemical
Summary of the method: (§1)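 Lysates (4 mg/mL protein, by NanoDrop) came from M-PER extraction of PBS-washed HeLa or OPM2 cells, clarified at 14,000 × g. Lysates were pre-treated 1 h with 20 or 50 μM PR-619 or DMSO, in 50 mM HEPES pH 7.4, 150 mM NaCl, 2 mM DTT, 0.02% Tween-20. Released AFC or AMC was read every 30 min for 6 h at 30°C. Rates were calibrated, and Km and vmax came from Michaelis-Menten fits.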

DUBs in HeLa lysates = assay: DUB-mediated hydrolysis of peptide reporters in HeLa lysates; format: biochemical; details: for V/K value (Vmax/Km): HeLa lysates 4 mg/mL, DMSO curves, Michaelis-Menten parameters
Summary of the method: as §1

[1] = test system: DUBs in intact HeLa cells; assay: Enzyme-substrate kinetics in intact HeLa cells; format: cell-based
[2] = test system: DUBs in intact OPM2 cells; assay: Direct visualization of DUB activity in intact OPM2 cells; format: cell-based; details: 50 μM peptide, 120 minutes, 37°C, DAPI filter
[3] = cited from earlier work
intact cells = details: cited from earlier work

Compound: N#CSc1cc(SC#N)c(N)nc1N [PR-619]
Inhibition of DUB activity (residual activity) (DUBs in OPM2 lysates; lysates treated with 50 μM PR-619, pre-treatment 1 h, OPM2 lysates): incomplete inhibition | Inhibition of DUB activity (residual activity) (DUBs in HeLa lysates; lysates treated with 50 μM PR-619, pre-treatment 1 h, HeLa lysates): incomplete inhibition

V/K value (Vmax/Km) (DUBs in HeLa lysates): 0.00021 min⁻¹
Compound: Cc1cc(=O)oc2cc(NC(=O)CNC(=O)CNC(=O)[C@H](CCCNC(=N)N)NC(=O)[C@H](CC(C)C)NC(=O)OCc3ccccc3)ccc12 [Peptide 3, Z-Leu-Arg-Gly-Gly-AMC] (Cbz-LRGG-{AMC})
Reaction rates in intact cells ([1]; intact HeLa cells incubated with varying peptide concentrations for 6 h): not significantly different from zero | Intracellular fluorescence signal from DUB-mediated hydrolysis [2]: did not produce a detectable signal

Compound: Ac-RWVRVpGO(FAM)WIRQ-LRGG-AFC [Peptide 1]
Uninhibited reaction rates in OPM2 lysates, comparison (DUBs in OPM2 lysates; OPM2 lysates 4 mg/mL, no inhibitor, p<10^−4): significantly higher than Peptide 3 | Si,max, intracellular saturation concentration (model) ([1]; calculated from a, b, c, d, nintact with Eq. 7, HeLa cells): 1.28 µM | S0,50, external solution concentration at half-saturation level (model) ([1]; calculated from a, b, c, d, nintact with Eq. 8, HeLa cells): 55.1 µM | nintact (Hill coefficient) ([1]; intact HeLa cells, Hill model fit): 6.8 | (V/K) intact ([1]; intact HeLa cells, from Hill parameters, unit not given): 1.38*10^−5 | Intracellular fluorescence signal from DUB-mediated hydrolysis [2]: showed an increase in intracellular fluorescence | V/K value (Vmax/Km) (DUBs in HeLa lysates): 0.00212 min⁻¹

Compound: Ac-RWVRVpGO(FAM)WIRQ-LVLRLRGG-AFC [Peptide 2]
Effect of DUB inhibition (PR-619) on rate data of the reporter (DUBs in HeLa lysates; HeLa lysates pre-treated 1 h with 0, 20, 50 μM PR-619): did not result in a significant effect

Compound: RWVRVpGRWIRQ [RWRWR]
half-life in HeLa lysates [3]: 7 h | Incubation time sufficient to deliver the CPP into intact cells (intact cells): 10 min | Time to penetrate intact cells (intact cells): ≤ 10 min
